# Several values for one entry are separate records, joined by “and”; a condition that tells them apart may be missing. Equal entries are not always repeated.
# System: U2OS
# Assay: Multiplex assay against U2OS
# Format: toxicity, cell-based
# Conditions: human
# Procedure, shortened: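 With compound added, live cells were imaged on a CQ1 microscope at 37°C and 5% CO2; staining with Hoechst33342, BioTracker Green Microtubule Cytoskeleton Dye, MitoTracker Red and Annexin V Alexa Fluor 680 had been done at seeding. The CellPathfinder machine-learning gating scheme split cells into Hoechst high-intensity objects or normal cells, normal cells into healthy, pyknosed or fragmented nuclei, and pyknosed cells into mitotic or apoptotic. The tubulin, mitochondrial-mass and membrane-permeability phenotypes are per cents of healthy-nucleus cells.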
# [1] = 12 h, 1 µM, compound concentration 1 uM, replicate 1
# [2] = 12 h, 1 µM, compound concentration 1 uM, replicate 2
# [3] = 12 h, 10 µM, compound concentration 10 uM, replicate 1
# [4] = 12 h, 10 µM, compound concentration 10 uM, replicate 2
# [5] = 24 h, 1 µM, compound concentration 1 uM, replicate 1
# [6] = 24 h, 1 µM, compound concentration 1 uM, replicate 2
# [7] = 24 h, 10 µM, compound concentration 10 uM, replicate 1
# [8] = 24 h, 10 µM, compound concentration 10 uM, replicate 2
# [9] = 48 h, 1 µM, compound concentration 1 uM, replicate 1
# [10] = 48 h, 1 µM, compound concentration 1 uM, replicate 2
# [11] = 48 h, 10 µM, compound concentration 10 uM, replicate 1
# [12] = 48 h, 10 µM, compound concentration 10 uM, replicate 2
smiles,measurement,setting,value
CN1CCC[C@@H]1CCO[C@](C)(c1ccccc1)c1ccc(Cl)cc1.O=C(O)/C=C/C(=O)O [CLEMASTINE FUMARATE],Population Apoptotic (%),[1],50%
same,Population Fragmented Nuclei (%),[1],12%
same,Population Healthy Nuclei (%),[1],72%
same,Population Hoechst High Intensity Objects (%),[1],11%
same,Population Membrane Permeable-Phenotype (%),[1],5%
same,Population Mitochondria Different-Phenotype (%),[1],18%
same,Population Mitotic Cells (%),[1],50%
same,Population Normal (%),[1],88%
same,Population Pyknosed Nuclei (%),[1],14%
same,Population Tubulin-Different-Phenotype (%),[1],12%
same,Total Cell Count,[1],108
same,Population Fragmented Nuclei (%),[2],15%
same,Population Healthy Nuclei (%),[2],76%
same,Population Hoechst High Intensity Objects (%),[2],1%
same,Population Membrane Permeable-Phenotype (%),[2],3%
same,Population Mitochondria Different-Phenotype (%),[2],6%
same,Population Normal (%),[2],98%
same,Population Pyknosed Nuclei (%),[2],7%
same,Population Tubulin-Different-Phenotype (%),[2],3%
same,Total Cell Count,[2],78
same,Population Apoptotic (%),[3],50%
same,Population Fragmented Nuclei (%),[3],24%
same,Population Hoechst High Intensity Objects (%),[3],18%
same,Population Membrane Permeable-Phenotype (%),[3],13%
same,Population Mitochondria Different-Phenotype (%),[3],97%
same,Population Mitotic Cells (%),[3],50%
same,Population Normal (%),[3],81%
same,Population Pyknosed Nuclei (%),[3],34%
same,Population Tubulin-Different-Phenotype (%),[3],83%
same,Total Cell Count,[3],127
same,Population Apoptotic (%),[4],85%
same,Population Fragmented Nuclei (%),[4],19%
same,Population Healthy Nuclei (%),[4],41%
same,Population Hoechst High Intensity Objects (%),[4],21%
same,Population Membrane Permeable-Phenotype (%),[4],6%
same,Population Mitochondria Different-Phenotype (%),[4],86%
same,Population Mitotic Cells (%),[4],14%
same,Population Normal (%),[4],78%
same,Population Pyknosed Nuclei (%),[4],38%
same,Population Tubulin-Different-Phenotype (%),[4],40%
same,Total Cell Count,[4],46
same,Population Apoptotic (%),[5],55%
same,Population Fragmented Nuclei (%),[5],7%
same,Population Healthy Nuclei (%),[5],85%
same,Population Hoechst High Intensity Objects (%),[5],6%
same,Population Membrane Permeable-Phenotype (%),[5],5%
same,Population Mitochondria Different-Phenotype (%),[5],9%
same,Population Mitotic Cells (%),[5],44%
same,Population Normal (%),[5],93%
same,Population Pyknosed Nuclei (%),[5],7%
same,Population Tubulin-Different-Phenotype (%),[5],13%
same,Total Cell Count,[5],135
same,Population Apoptotic (%),[6],18%
same,Population Fragmented Nuclei (%),[6],14%
same,Population Healthy Nuclei (%),[6],70%
same,Population Hoechst High Intensity Objects (%),[6],0%
same,Population Mitochondria Different-Phenotype (%),[6],13%
same,Population Mitotic Cells (%),[6],81%
same,Population Normal (%),[6],99%
same,Population Pyknosed Nuclei (%),[6],15%
same,Population Tubulin-Different-Phenotype (%),[6],6%
same,Total Cell Count,[6],107
same,Population Apoptotic (%),[7],64%
same,Population Fragmented Nuclei (%),[7],33%
same,Population Healthy Nuclei (%),[7],35%
same,Population Hoechst High Intensity Objects (%),[7],10%
same,Population Membrane Permeable-Phenotype (%),[7],21%
same,Population Mitochondria Different-Phenotype (%),[7],100%
same,Population Mitotic Cells (%),[7],35%
same,Population Normal (%),[7],90%
same,Population Pyknosed Nuclei (%),[7],31%
same,Population Tubulin-Different-Phenotype (%),[7],68%
same,Total Cell Count,[7],120
same,Population Apoptotic (%),[8],76%
same,Population Fragmented Nuclei (%),[8],21%
same,Population Healthy Nuclei (%),[8],36%
same,Population Hoechst High Intensity Objects (%),[8],12%
same,Population Membrane Permeable-Phenotype (%),[8],26%
same,Population Mitochondria Different-Phenotype (%),[8],86%
same,Population Mitotic Cells (%),[8],23%
same,Population Normal (%),[8],87%
same,Population Pyknosed Nuclei (%),[8],41%
same,Population Tubulin-Different-Phenotype (%),[8],26%
same,Total Cell Count,[8],47
same,Population Apoptotic (%),[9],38%
same,Population Hoechst High Intensity Objects (%),[9],3%
same,Population Membrane Permeable-Phenotype (%),[9],4%
same,Population Mitochondria Different-Phenotype (%),[9],11%
same,Population Mitotic Cells (%),[9],61%
same,Population Normal (%),[9],96%
same,Population Pyknosed Nuclei (%),[9],10%
same,Population Tubulin-Different-Phenotype (%),[9],6%
same,Total Cell Count,[9],184
same,Population Apoptotic (%),[10],31%
same,Population Fragmented Nuclei (%),[10],5%
same,Population Healthy Nuclei (%),[10],84%
same,Population Hoechst High Intensity Objects (%),[10],1%
same,Population Membrane Permeable-Phenotype (%),[10],5%
same,Population Mitochondria Different-Phenotype (%),[10],13%
same,Population Mitotic Cells (%),[10],68%
same,Population Normal (%),[10],98%
same,Population Pyknosed Nuclei (%),[10],9%
same,Population Tubulin-Different-Phenotype (%),[10],15%
same,Total Cell Count,[10],164
same,Population Apoptotic (%),[11],83%
same,Population Fragmented Nuclei (%),[11],33%
same,Population Healthy Nuclei (%),[11],25%
same,Population Hoechst High Intensity Objects (%),[11],11%
same,Population Membrane Permeable-Phenotype (%),[11],3%
same,Population Mitochondria Different-Phenotype (%),[11],80%
same,Population Mitotic Cells (%),[11],16%
same,Population Normal (%),[11],88%
same,Population Pyknosed Nuclei (%),[11],41%
same,Population Tubulin-Different-Phenotype (%),[11],50%
same,Total Cell Count,[11],117
same,Population Apoptotic (%),[12],54%
same,Population Fragmented Nuclei (%),[12],25%
same,Population Healthy Nuclei (%),[12],46%
same,Population Hoechst High Intensity Objects (%),[12],15%
same,Population Membrane Permeable-Phenotype (%),[12],44%
same,Population Mitochondria Different-Phenotype (%),[12],72%
same,Population Mitotic Cells (%),[12],45%
same,Population Normal (%),[12],84%
same,Population Pyknosed Nuclei (%),[12],28%
same,Population Tubulin-Different-Phenotype (%),[12],55%
same,Total Cell Count,[12],46
NC(=O)Nc1cc(-c2cccc(F)c2)sc1C(=O)N[C@H]1CCCNC1 [AZD-7762],Population Apoptotic (%),[1],25%
same,Population Fragmented Nuclei (%),[1],7%
same,Population Hoechst High Intensity Objects (%),[1],3%
same,Population Membrane Permeable-Phenotype (%),[1],9%
same,Population Mitochondria Different-Phenotype (%),[1],17%
same,Population Mitotic Cells (%),[1],75%
same,Population Normal (%),[1],96%
same,Population Pyknosed Nuclei (%),[1],10%
same,Total Cell Count,[1],157
same,Population Apoptotic (%),[2],0%
same,Population Fragmented Nuclei (%),[2],8%
same,Population Healthy Nuclei (%),[2],81%
same,Population Hoechst High Intensity Objects (%),[2],15%
same,Population Membrane Permeable-Phenotype (%),[2],13%
same,Population Mitochondria Different-Phenotype (%),[2],10%
same,Population Mitotic Cells (%),[2],100%
same,Population Normal (%),[2],84%
same,Population Pyknosed Nuclei (%),[2],9%
same,Population Tubulin-Different-Phenotype (%),[2],26%
same,Total Cell Count,[2],110
same,Population Apoptotic (%),[3],25% and 43%
same,Population Fragmented Nuclei (%),[3],28%
same,Population Healthy Nuclei (%),[3],28% and 20%
same,Population Hoechst High Intensity Objects (%),[3],3% and 12%
same,Population Membrane Permeable-Phenotype (%),[3],19% and 8%
same,Population Mitochondria Different-Phenotype (%),[3],15% and 20%
same,Population Mitotic Cells (%),[3],74% and 56%
same,Population Normal (%),[3],96% and 87%
same,Population Pyknosed Nuclei (%),[3],49% and 50%
same,Population Tubulin-Different-Phenotype (%),[3],17% and 11%
same,Total Cell Count,[3],189 and 194
same,Population Apoptotic (%),[4],46% and 22%
same,Population Fragmented Nuclei (%),[4],22% and 25%
same,Population Healthy Nuclei (%),[4],25% and 32%
same,Population Hoechst High Intensity Objects (%),[4],5% and 11%
same,Population Membrane Permeable-Phenotype (%),[4],21% and 20%
same,Population Mitotic Cells (%),[4],53% and 77%
same,Population Normal (%),[4],94% and 88%
same,Population Pyknosed Nuclei (%),[4],52% and 41%
same,Total Cell Count,[4],79 and 84
same,Population Apoptotic (%),[5],40%
same,Population Fragmented Nuclei (%),[5],15%
same,Population Healthy Nuclei (%),[5],52%
same,Population Hoechst High Intensity Objects (%),[5],6%
same,Population Membrane Permeable-Phenotype (%),[5],16%
same,Population Mitochondria Different-Phenotype (%),[5],21%
same,Population Mitotic Cells (%),[5],60%
same,Population Normal (%),[5],93%
same,Population Pyknosed Nuclei (%),[5],32%
same,Population Tubulin-Different-Phenotype (%),[5],35%
same,Total Cell Count,[5],150
same,Population Apoptotic (%),[6],37%
same,Population Fragmented Nuclei (%),[6],7%
same,Population Healthy Nuclei (%),[6],51%
same,Population Hoechst High Intensity Objects (%),[6],18%
same,Population Membrane Permeable-Phenotype (%),[6],7%
same,Population Mitotic Cells (%),[6],62%
same,Population Normal (%),[6],81%
same,Population Pyknosed Nuclei (%),[6],40%
same,Population Tubulin-Different-Phenotype (%),[6],34%
same,Total Cell Count,[6],97
same,Population Apoptotic (%),[7],81% and 85%
same,Population Healthy Nuclei (%),[7],7%
same,Population Hoechst High Intensity Objects (%),[7],9% and 10%
same,Population Mitochondria Different-Phenotype (%),[7],46% and 78%
same,Population Mitotic Cells (%),[7],18% and 14%
same,Population Normal (%),[7],90% and 89%
same,Population Pyknosed Nuclei (%),[7],47% and 70%
same,Total Cell Count,[7],185 and 189
same,Population Apoptotic (%),[8],92% and 70%
same,Population Fragmented Nuclei (%),[8],16% and 21%
same,Population Healthy Nuclei (%),[8],16% and 18%
same,Population Hoechst High Intensity Objects (%),[8],20% and 11%
same,Population Membrane Permeable-Phenotype (%),[8],100% and 64%
same,Population Mitochondria Different-Phenotype (%),[8],80% and 57%
same,Population Normal (%),[8],80% and 88%
same,Population Pyknosed Nuclei (%),[8],66% and 59%
same,Population Tubulin-Different-Phenotype (%),[8],90% and 64%
same,Total Cell Count,[8],75 and 84
same,Population Apoptotic (%),[11],95%
same,Population Fragmented Nuclei (%),[11],38%
same,Population Healthy Nuclei (%),[11],1%
same,Population Hoechst High Intensity Objects (%),[11],15%
same,Population Membrane Permeable-Phenotype (%),[11],0%
same,Population Mitochondria Different-Phenotype (%),[11],33%
same,Population Mitotic Cells (%),[11],4%
same,Population Normal (%),[11],84%
same,Population Pyknosed Nuclei (%),[11],59%
same,Population Tubulin-Different-Phenotype (%),[11],33%
same,Total Cell Count,[11],188
same,Population Apoptotic (%),[12],100%
same,Population Fragmented Nuclei (%),[12],16%
same,Population Healthy Nuclei (%),[12],44%
same,Population Hoechst High Intensity Objects (%),[12],21%
same,Population Membrane Permeable-Phenotype (%),[12],100%
same,Population Mitochondria Different-Phenotype (%),[12],92%
same,Population Mitotic Cells (%),[12],0%
same,Population Normal (%),[12],78%
same,Population Pyknosed Nuclei (%),[12],38%
same,Population Tubulin-Different-Phenotype (%),[12],96%
same,Total Cell Count,[12],75

# From ChEMBL document CHEMBL4689842, “EUbOPEN Chemogenomics Library wave 1” (2021)
